This excerpt belongs to a sample that is enriched for hits.
INS promoter act = TRM-6 insulin promoter activation. TRM-6 cells (human fetal islet line), insulin promoter eGFP reporter, imaging; plate-scaled: unstimulated 0, stimulated control 100. activation, % at 2 µM. 130,000 tested, 0.81% active;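 active means activation at 2 µM above a set limit, confirmed on inspection of the cell images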;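 further: share of cells whose green reporter signal exceeds an intensity cutoff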
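test system = TRM-6 insulin promoter–eGFP reporter cells | benchmarks = stimulated versus unstimulated wells as plate controls | read-out basis = percent cells above green-intensity threshold, converted to percent activation versus plate controls | detection = fixed-cell fluorescence microscopy, eGFP plus Hoechst | incubation = tamoxifen pre-incubation 15 h overnight, then compound exposure 48 h at 37 °C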
Active calls of the source: *; [ ] = another dose, or the depositor's remark.

SMILES	INS promoter act
Cn1c(=N)n(CC(=O)O)c2ccccc21	0.0
CCOC(=O)C1=C(C)N(C)C(=S)NC1c1cc(OC)ccc1OC (stereo unspecified)	7.7
O=C1c2cccc3c(N4CCCCC4)ccc(c23)C(=O)N1c1ccc(Cl)cn1	-4.5
Cc1ccc(C2(C)NC(=O)N(CC(=O)c3ccc(Cl)s3)C2=O)cc1 (stereo unspecified)	3.3
CCOC(=O)c1ccccc1NC(=O)COc1cc(=O)n(CC)c2ccccc12	306.7
O=C(Nc1ncc2c(n1)CC(c1ccco1)CC2=O)c1ccccc1 (stereo unspecified)	6.7
O=C(CSc1nc2ccccc2c(=O)n1NC(=O)c1ccccc1)c1ccccc1	0.0
CCOC(=O)/C(C#N)=C\C1=C(N2CCCC2)CC(C)(C)OC1	-2.9
CC(=O)NC(CCS(C)(=O)=O)C(=O)Nc1nc(C)cs1 (stereo unspecified)	750.0*
O=C(COC(=O)/C=C/c1ccco1)Nc1cccc([N+](=O)[O-])c1	-8.8
O=C(O)Cn1nc(C(F)(F)F)c2c1CCCC2	-6.7
COc1cccc(CN(C)C(=O)c2ccc3nccnc3c2)c1	3.1
Cc1ccccc1NC(=O)C(=O)NCc1ccccn1	109.7
O=C(c1ccc(F)cc1)c1cn[nH]c1-c1ccccc1O	171.0*
Cc1ccc(/C=C/C(=O)c2ccc(C)cc2)cc1	366.7
O=C(O)CC12CC3CC(C1)CC(n1cncn1)(C3)C2	0.0
CCOC(=O)C(=O)NC(C)CCc1ccccc1 (stereo unspecified)	-6.7
O=C(Cc1ccc(Br)cc1)Nc1ccccc1Cl	8.3
COc1ccccc1N1C(=O)C(Cl)=C(Nc2ccccc2O)C1=O	378.6*
O=C1C(=O)N(CCc2c[nH]c3ccccc23)C(c2cccnc2)/C1=C(/O)c1ccccc1 (stereo unspecified)	0.0
CC(=O)C1=C(c2ccccc2)NC(=O)NC1c1ccccc1OCC(=O)NCc1ccccc1 (stereo unspecified)	-3.3
COc1ccc(C(OCC2CO2)c2ccc(OC)cc2)cc1 (stereo unspecified)	-76.9
CS(=O)(=O)N1CCC(C(=O)N2CCN(c3ccccc3F)CC2)CC1	-5.9
Cc1ccc(C)c(NC(=O)Cn2nc([N+](=O)[O-])c(Br)c2C)c1	0.0
CCC(C)n1c(SCC(=O)Nc2cc(C(C)(C)C)nn2-c2ccccc2)nc2ccccc2c1=O (stereo unspecified)	0.0
SMILES	INS promoter act
Fc1ccc(CSc2nncn2NCc2ccccc2)cc1	427.8*
Cc1ccc(NC(=S)N(CCCN(C)C)Cc2cc3cc4c(cc3[nH]c2=O)OCO4)c(C)c1	0.0
COc1ccc(OCc2nnc(SCC(N)=O)n2-c2ccccc2OC)cc1	160.0*
COc1ccc(OCCN2C(=O)c3ccccc3C2=O)cc1	107.7
C=C(C)CN(CC)C(=O)CSc1nc(O)cc(=O)n1C1CCCC1	0.0
COc1ccc(NC(=O)c2ccc(COc3ccccc3)o2)cc1	-5.4
Nc1c(C(=O)NCc2ccccc2)sc2nc(N3CCOCC3)c3c(c12)CCCC3	7.7
N#Cc1c2c(c(-c3ccccc3Cl)[nH]c1=S)CCCC2	0.0
NC(=O)c1c(NC(=O)C2CCCO2)sc2c1CCCC2 (stereo unspecified)	0.0
O=C(NCCc1ccccc1)c1oc2ccccc2c1COc1ccccc1	80.0*
c1ccc(-c2nc3nc4ccccc4nc3n2Cc2ccco2)cc1	200.0*
CCn1c(COc2ccc(C)cc2)nnc1SCC(=O)NNC(=O)c1ccc(OC)cc1	3.4
CN(C)C=Nc1nonc1-c1ncn[nH]1	0.0
COc1ccccc1NC(=O)CCc1nc(-c2ccccc2F)no1	305.3*
O=C(NCCCN1CCCC1=O)C1CCN(S(=O)(=O)N2CCOCC2)CC1	130.5
O=C(Cn1nc(C(F)(F)F)c2c1CCC2)Nc1ccccc1C(F)(F)F	600.0*
COc1ccc2nc(NC(=O)c3cccnc3SC)sc2c1	0.0
CCCn1c(Nc2ccccc2)nc2ccccc21	9.7
COc1ccc(CN(C)CC(=O)Nc2cc(OC)c([N+](=O)[O-])cc2C)c(OC)c1	-71.4
O=C(NCc1cccnc1)c1cc(-c2ccccc2)on1	31.8
CCOC(=O)/C(C#N)=C\c1ccc(CC)s1	3.3
COc1ccc(S(=O)(=O)N2CC(O)CC2C(=O)OCc2nc3sc(C)c(C)c3c(=O)[nH]2)cc1 (stereo unspecified)	-7.7
CCN(CC)c1ccc2c(Cl)c(Br)c(=O)oc2c1	133.3*
O=C(CCc1nc(-c2ccccc2)no1)Nc1cc(C(F)(F)F)ccc1Cl	-5.3
CN(C)c1oc(-c2ccc(Cl)cc2)nc1S(=O)(=O)c1ccccc1	-1.5
SMILES	INS promoter act
Cc1cc(C)cc(NC(=O)c2snc3c(=O)[nH]cnc23)c1	5.7
CCN1C(=O)/C(=C\N2CCCc3ccccc32)SC1=S	-7.1
COc1ccc(CCn2c(N3CCOCC3)nc3c2c(=O)[nH]c(=O)n3C)cc1	100.0*
CC1=C(C(=O)Nc2ccccn2)C(c2ccc(Cl)cc2Cl)NC(=S)N1 (stereo unspecified)	8.3
O=S(=O)(/N=C(/Nc1ccc(F)c(F)c1F)c1ccccc1)c1ccccc1	6.5
Cc1cc(N2CCN(S(=O)(=O)c3ccc(Cl)cc3)CC2)c2ccccc2n1	100.0*
Cc1c(N2C(=O)C(=O)/C(=C(/O)c3ccc(Cl)cc3)C2c2ccccc2)c(=O)n(-c2ccccc2)n1C (stereo unspecified)	3.3
CNC(=S)N(Cc1ccc(OC)cc1)Cc1cc2ccc(C)cc2[nH]c1=O	-7.7
C=C(C)COc1ccc2c3c(c(=O)oc2c1OCC(=C)C)CCC3	142.9*
Cc1c(NC(=O)c2cc3ccccc3oc2=O)c(=O)n(-c2ccccc2)n1C	4.3
Cc1ccc(S(=O)(=O)N2CCN(C(=O)c3cc(=O)c4ccccc4o3)CC2)cc1	0.0
COc1ccc(C(=O)/C=C/c2ccc(OC)c(Cn3nnc4ccccc43)c2)cc1	-7.9
COCCNC(=O)C(=O)NCCN1CCOCC1	493.8*
CC1(C)O[C@H]2OC([C@H](O)CON3C(=O)c4ccccc4C3=O)[C@H](O)[C@H]2O1 (stereo partly specified)	263.6*
COc1ccc(/C=N/NC(=O)CCNc2n[nH]c(=O)[nH]c2=O)c(OC)c1	-2.7
CCOC(=O)c1c(C)cc(C)n2c1nc1ccccc12	-75.0
O=C(Nc1cccc(Cl)c1)c1ccc(-n2cncn2)c([N+](=O)[O-])c1	6.5
COc1ccc(N(CC(=O)Nc2nccs2)S(=O)(=O)c2c(C)[nH]c(=O)[nH]c2=O)cc1	-78.6
O=C(O)c1ccc(Nc2ncnc3c2cnn3Cc2ccccc2)cc1	0.0
COc1cc(-c2nc(S(=O)(=O)c3ccc(Cl)cc3)c(N3CCOCC3)o2)cc(OC)c1OC	113.8
COc1ccc(-c2cc(C(F)F)n3ncc(C(=O)N4CCc5ccccc5C4)c3n2)cc1	392.9*
O=C(Cc1ccccc1F)OCC(=O)N1CCN(C(=O)c2ccco2)CC1	0.0
O=c1cc(-c2ccccc2)nc(N2CCN(Cc3ccc4c(c3)OCO4)CC2)[nH]1	730.0*
O=C(Nc1ccc(Cl)cn1)c1ccc(-c2cc(Cl)ccc2Cl)o1	3.3
CCOc1ccc(-c2c(C)n([O-])c3c([n+]2=O)CCCCC3)cc1	-5.3
O=S(=O)(c1ccccc1)N1CCN(c2nc3ccccc3s2)CC1	3.4
COc1ccc(NC(=O)c2ccc(Cl)c(S(=O)(=O)N3CCc4ccccc4C3)c2)cn1	0.0
CCCCCNC(=O)C(C)Sc1ccc(Cl)cc1 (stereo unspecified)	164.3
